Values belong to the substance of their own block, whether it stands above or below them.
Experiments:
[1] = ref [12]; cited from earlier work
EAE = settings: cited from earlier work
plasma proteins = settings: ref [13], cited from earlier work
insulin fibril formation = experiment: Inhibition of insulin amyloid fibril formation; type: biochemical, bovine; settings: ThT fluorescence ex 440 nm, em 485 nm (fig. S2)
In short: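 Fibril formation is tracked in the DTT-reduced insulin chaperone reaction: bovine insulin in NaCl/Tris pH 7.4 at 37°C, with or without test peptide fibrils. Thioflavin T is added from a 10 µM solution and fluorescence is read at 485 nm with excitation at 440 nm on a microplate reader.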

[2] = target: bovine insulin (beta chain) aggregation (Bos taurus, UniProt P01317); experiment: Chaperone assay: inhibition of DTT induced insulin aggregation; type: biochemical
In short: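 Bovine insulin (150 µg) in 100 mM NaCl, 20 mM Tris pH 7.4, with or without varying peptide or protein concentrations, at 37°C; some runs at pH 5. Reduction is started at time zero with DTT (100 mM stock). Aggregation is followed as absorbance at 360 nm over 20 min. In time-of-addition runs, small heat shock protein or fibrils are added 3, 10 or 16 min after DTT, with a buffer-only addition as dilution control.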

[3] = system: animal models of stroke, cardiac and retinal ischemia-reperfusion injury; settings: cited from earlier work

bovine insulin (beta chain) aggregation, sequence (P01317 25-54 limits assumed): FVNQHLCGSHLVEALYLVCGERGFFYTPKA

Substance: 73–92 of HspB5: linear peptide region within HspB5, residues 73–92 (DRFSVNLDVKHFSPEELKVK; UniProt P02511 73-92, looked up, fragment)
chaperone activity [1]: exhibited chaperone activity | reduction of paralysis and histological neuroinflammation in EAE (EAE; ref [12]): therapeutic, reducing paralysis and histological neuroinflammation in EAE

Substance: Aβ 1–40: peptide from amyloid β A4
anti-inflammatory effect in EAE (EAE; ameliorating paralysis and reducing brain inflammation, ref [6]): effective anti-inflammatory agents

effect on light scattering when added 3 min after DTT ([2]; 150 µg HspB5 or Tau fibrils added three minutes after dithiothreitol (fig. S3)): rapid increase in light scattering
Substance: HspB5: amyloid forming small heat shock protein
number of ligands precipitated from plasma (plasma proteins; enriched and temperature dependent binding): approximately 70 | ligands that are acute phase, complement or coagulation proteins (plasma proteins): Greater than 50% | inhibition of insulin fibril formation (insulin fibril formation): effective inhibitors of insulin fibril formation | inhibition of insulin aggregation when given at time 0 ([2]; 150 µg HspB5 given at time 0): fully inhibitory dose when given at time 0 | effect on light scattering when added at 10 and 16 minutes ([2]; added 10 and 16 minutes after initiation): increase in light scattering, albeit less of an increase at longer than earlier time points | effect on insulin fibrillization after initiation ([2]; added after initiation of fibril formation (figs. S3, S4)): can increase the light scattering after initiation of fibril formation | therapeutic effect in stroke model ([3]; ref [3]): therapeutic | therapeutic effect in cardiac and retinal ischemia-reperfusion injury ([3]; ref [4], [5]): therapeutic | therapeutic effect in animal models of multiple sclerosis (EAE; ref [2]): therapeutic
